# Publication PMC7439261 (ACS Omega, 2020)
# Values joined by “and” are separate entries in the source; they are usually repeats but may differ in a detail not shown here. Equal values may be shown once. Read-outs that look alike come from different tables or passages of the source.
# Key:
# [1] = test system: H. pylori ATCC 43504; assay: Broth dilution bioassay MIC/MBC, ATCC 43504; assay type: cell-based; settings: Helicobacter pylori; for MIC: ATCC43504, 48 h; for MBC: ATCC43504, 72 h
# [2] = test system: H. pylori ATCC 51932; assay: Broth dilution bioassay MIC/MBC, ATCC 51932; assay type: cell-based; settings: Helicobacter pylori; for MIC: ATCC51932, 48 h; for MBC: ATCC51932, 72 h
# [3] = test system: H. pylori OX.22; assay: Broth dilution bioassay MIC/MBC, OX.22; assay type: cell-based; settings: Helicobacter pylori; for MIC: OX.22, 48 h; for MBC: OX.22, 72 h
# [4] = test system: H. pylori OX.63; assay: Broth dilution bioassay MIC/MBC, OX.63; assay type: cell-based, Helicobacter pylori; settings: for MIC: H. pylori OX.63, broth dilution, 48 h; for MBC: OX.63, 72 h
# [5] = test system: H. pylori OX.64; assay: Broth dilution bioassay MIC/MBC, OX.64; assay type: cell-based, Helicobacter pylori; settings: for MIC: H. pylori OX.64, broth dilution, 48 h; for MBC: OX.64, 72 h
# [6] = test system: H. pylori OX.67; assay: Broth dilution bioassay MIC/MBC, OX.67; assay type: cell-based, Helicobacter pylori; settings: for MIC: H. pylori OX.67, broth dilution, 48 h; for MBC: OX.67, 72 h
# [7] = test system: H. pylori OX.83; assay: Broth dilution bioassay MIC/MBC, OX.83; assay type: cell-based, Helicobacter pylori; settings: for MIC: H. pylori OX.83, broth dilution, 48 h; for MBC: OX.83, 72 h
# [8] = test system: test strains of H. pylori; assay: Broth dilution bioassay MIC/MBC, text summary over test strains; assay type: cell-based; settings: Helicobacter pylori
# [9] = test system: H. pylori ATCC 43504; assay: Time-killing assay; assay type: cell-based, Helicobacter pylori
# Summary of the method: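 H. pylori ATCC 43504 in 10% NBS-supplemented Brucella broth in 96-well plates, by broth microdilution. Inoculum suspension 5×10^6 CFU/mL; DMSO final ≤2.5%. Test compound was used at concentrations from MIC to MBC, alongside an untreated control. Viability was counted by plate colony count at 0, 6, 12, 18, 24, 36 and 48 h.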
# [10] = test system: H. pylori ATCC 43504 biofilm formation; assay: Biofilm formation inhibitory assay; assay type: cell-based, Helicobacter pylori; settings: 48 h
# [11] = test system: H. pylori ATCC 43504; assay: Effect on morphology; assay type: cell-based, Helicobacter pylori
# [12] = Sulforhodamine cytotoxicity assay, MCF7; assay type: cell-based; settings: human, MCF7 cells
# Summary of the method: (§1)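 Cells were grown in EMEM with 10% FBS, 2 mM L-glutamine, 20 mM HEPES and antibiotics at 37 °C, 5% CO2. Passages were 4–20 for HeLa, MCF7 and Jurkat, and 2–5 for fibroblasts. Seeding per well for 24 h: HeLa 5×10^3, MCF7 and fibroblast 10^4, Jurkat 5×10^4. Test compound (0–200 mg/L, in DMSO) was added for 48 h. Cells were fixed with cold TCA, stained with 0.2% SRB, solubilised in 10 mM Tris and read at 492 nm. Camptothecin was the positive control. Triplicates, three independent experiments.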
# [13] = Sulforhodamine cytotoxicity assay, Jurkat; assay type: cell-based; settings: human, Jurkat cells
# Summary of the method: as §1
# [14] = Sulforhodamine cytotoxicity assay, HeLa; assay type: cell-based; settings: human, HeLa cells
# Summary of the method: as §1
# [15] = Sulforhodamine cytotoxicity assay, fibroblast; assay type: cell-based; settings: human, fibroblast cells derived from human foreskins
# Summary of the method: as §1
# [16] = Sulforhodamine cytotoxicity assay, text summary over four cell lines; assay type: cell-based; settings: human
# Summary of the method: as §1
# [17] = target: H. pylori ATCC 43504 urease (Helicobacter pylori, UniProt P69996); assay: Urease inhibition, salicylate-hypochlorite method; assay type: biochemical; settings: for slope ± SE: slope of dose-response curve of percentage of urease inhibition
# Sequence of H. pylori ATCC 43504 urease (P69996 whole entry): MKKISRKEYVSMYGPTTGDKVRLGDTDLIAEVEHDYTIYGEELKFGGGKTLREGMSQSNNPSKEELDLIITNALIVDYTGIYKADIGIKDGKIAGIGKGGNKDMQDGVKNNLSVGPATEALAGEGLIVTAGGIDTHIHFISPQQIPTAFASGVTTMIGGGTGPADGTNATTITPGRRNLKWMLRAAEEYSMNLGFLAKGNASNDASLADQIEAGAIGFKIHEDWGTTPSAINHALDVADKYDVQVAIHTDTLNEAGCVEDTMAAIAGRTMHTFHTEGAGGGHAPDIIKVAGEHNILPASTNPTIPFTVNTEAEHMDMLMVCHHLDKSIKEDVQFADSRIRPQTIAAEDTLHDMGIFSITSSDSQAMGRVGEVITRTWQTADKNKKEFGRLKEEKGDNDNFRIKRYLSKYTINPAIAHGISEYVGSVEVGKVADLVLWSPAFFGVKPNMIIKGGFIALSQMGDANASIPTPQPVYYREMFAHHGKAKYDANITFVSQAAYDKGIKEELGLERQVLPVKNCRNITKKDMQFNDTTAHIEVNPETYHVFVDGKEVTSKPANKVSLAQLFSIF
# Sequence of H. pylori ATCC 43504 urease (P14916 whole entry partner): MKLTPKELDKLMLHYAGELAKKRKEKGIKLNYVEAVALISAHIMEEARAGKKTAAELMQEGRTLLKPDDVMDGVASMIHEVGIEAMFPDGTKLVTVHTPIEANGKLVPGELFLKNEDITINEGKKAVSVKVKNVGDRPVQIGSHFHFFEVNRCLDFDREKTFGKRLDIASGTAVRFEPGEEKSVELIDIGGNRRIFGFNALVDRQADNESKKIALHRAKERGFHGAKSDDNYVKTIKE
# Summary of the method: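 Crude H. pylori ATCC 43504 urease, 0.25 μg (0.04 U), in EDTA–sodium phosphate buffer pH 7.3, was preincubated with test compound at 37 °C for 90 min at 50 rpm. Urea solution (10 mM, as added) was then incubated for 30 min. Ammonia was measured by the salicylate–nitroprusside/alkaline hypochlorite method at 625 nm. Thiourea was the reference inhibitor. IC50 is molar. Triplicates, three independent experiments.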
# [18] = Helicobacter pylori, OX.63, 48 h
# [19] = Helicobacter pylori, OX.64, 48 h
# [20] = Helicobacter pylori, OX.67, 48 h
# [21] = Helicobacter pylori, OX.83, 48 h
SMILES,MIC [1] [µg/mL],MBC [1] [µg/mL],MIC [2] [µg/mL],MBC [2] [µg/mL],MIC [3] [µg/mL],MBC [3] [µg/mL],"MIC [4, 18] [µg/mL]",MBC ([4]; Helicobacter pylori) [µg/mL],"MIC [5, 19] [µg/mL]",MBC ([5]; Helicobacter pylori) [µg/mL],"MIC [6, 20] [µg/mL]",MBC ([6]; Helicobacter pylori) [µg/mL],"MIC [7, 21] [µg/mL]",MBC ([7]; Helicobacter pylori) [µg/mL],CC50 at 48 h [12] [µg/mL],CC50 at 48 h [13] [µg/mL],CC50 at 48 h [14] [µg/mL],CC50 at 48 h [15] [µg/mL],CC50 at 48 h [16] [µg/mL],slope ± SE [17],other results
"O=c1cc(-c2ccc(O)c(O)c2)oc2cc(O)cc(O)c12 [LUT, luteolin]",125,1250,125,1250,125,1250,125,1250,125,1250,125,1250,125,1250,8.64,5.12,8.36,49.8,5.12 to 49.8,2.16 ± 0.080,"MBC [8]: 1250 µg/mL; MIC ([8]; ATCC51932): 125 µg/mL; reduction of viability ([9]; four times the MIC, 12 h): ~3 log10; antibiofilm activity ([10]; at test concentrations (sub-MICs)): did not show antibiofilm activity; conversion to the coccoid form ([11]; 500 mg/L): 14.7%; conversion to the coccoid form ([11]; 1000 mg/L): 87.5%; IC50 [17]: 402 µM"
"O=c1c(O)c(-c2cc(O)c(O)c(O)c2)oc2cc(O)cc(O)c12 [MCT, myricetin]",150,1250,150,1250,150,1250,150,1250,150,1250,150,1250,150,1250,31.7,7.61,36.8,76.1,7.61 to 76.1,2.26 and 2.26 ± 0.070,"MBC [8]: 1250 µg/mL; MIC ([8]; ATCC51932): 150 µg/mL; reduction of viability ([9]; at the MIC, 24 h): ~2.7 log10; reduction of viability ([9]; eight times the MIC, 36 h): ~4.2 log10; reduction of biofilm formation ([10]; 1/2 × MIC (NRG 50 mg/L, MCT 75 mg/L)): 39.5%; conversion to the coccoid form ([11]; 500 mg/L): 15%; conversion to the coccoid form ([11]; 1000 mg/L): 79%; IC50 [17]: 63 µM; concentration of complete inhibition of urease ([17]; Figure 5): 0.402 mM"
CC1(C)S[C@@H]2[C@H](NC(=O)[C@H](N)c3ccc(O)cc3)C(=O)N2[C@H]1C(=O)O [amoxicillin],0.031,0.063,0.063,0.125,0.063,0.25,0.063,0.25,0.031,0.125,0.031,0.125,0.063,0.25,–,–,–,–,–,–,–
CC[C@H]1OC(=O)[C@H](C)[C@@H](O[C@H]2C[C@@](C)(OC)[C@@H](O)[C@H](C)O2)[C@H](C)[C@@H](O[C@@H]2O[C@H](C)C[C@H](N(C)C)[C@H]2O)[C@](C)(O)C[C@@H](C)CN(C)[C@H](C)[C@@H](O)[C@]1(C)O [azithromycin],0.5,1,0.5,1,0.5,1,32 to 64,128,16 to 32,128,64,128,64,128,–,–,–,–,–,–,MIC [4]: 32 µg/mL; MIC [5]: 16 µg/mL; MIC [6]: 32 µg/mL; MIC [7]: 32 µg/mL; MIC [8]: 16 to 32 µg/mL
"CC[C@@]1(O)C(=O)OCc2c1cc1n(c2=O)Cc2cc3ccccc3nc2-1 [camptothecin, reference compound]",–,–,–,–,–,–,–,–,–,–,–,–,–,–,0.005,0.005,0.89,1.57,0.005 to 1.57,–,–
CC[C@H]1OC(=O)[C@H](C)[C@@H](O[C@H]2C[C@@](C)(OC)[C@@H](O)[C@H](C)O2)[C@H](C)[C@@H](O[C@@H]2O[C@H](C)C[C@H](N(C)C)[C@H]2O)[C@](C)(O)C[C@@H](C)C(=O)[C@H](C)[C@@H](O)[C@]1(C)O [erythromycin],0.063,0.125,0.063,0.125,–,128,–,128,16 to 32,128,64,128,64,128,–,–,–,–,–,–,–
C[C@H]1COc2c(N3CCN(C)CC3)c(F)cc3c(=O)c(C(=O)O)cn1c23 [levofloxacin],0.125,0.25,0.125,0.25,0.063,0.5,0.063,0.5,16 to 32,128,0.063,0.25,0.75,1.25,–,–,–,–,–,–,MIC [5]: 32 µg/mL; MIC [8]: 32 µg/mL
Cc1ncc([N+](=O)[O-])n1CCO [metronidazole],32,192,2,4,32,256,32 to 64,256,16 to 32,256,2,4,1,2,–,–,–,–,–,–,MIC [4]: 64 µg/mL; MIC [5]: 32 µg/mL; MIC ([8]; 48 h): 24 to 64 µg/mL
"NC(N)=S [thiourea, reference compound]",–,–,–,–,–,–,–,–,–,–,–,–,–,–,–,–,–,–,–,1.79 ± 0.093,"IC50 ([17]; read-out: IC50 (95% CL), urease crude, preincubation 90 min, pH 7.3): 573 µM"
